Test results reported in ChEMBL document CHEMBL1121388, “Analgesic narcotic antagonists. 2. 8-Alkymorphinan-6-ones” (J Med Chem, 1980).
Active and inactive are the calls of the source. No cut-off for these calls is given here.

Experiments:
[1] = species: Rattus norvegicus; assay: Ratio of agonist to that of antagonist activity; format: functional
[2] = test system: Mus musculus; assay: The effective dose was measured by using mouse writhing assay after the compound administered subcutaneously.; format: functional; settings: sc
Summary of the method: (§1)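 Analgesia in the mouse writhing test induced by acetic acid, with compound given subcutaneously. Salts were dissolved in distilled H₂O; free bases were dissolved by dropwise 1 N HCl and then diluted.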

[3] = test system: Rattus norvegicus; assay: The effective dose was measured by using rat tail flick assay after the compound administered intraperitoneally.; format: functional; settings: ip
[4] = test system: Rattus norvegicus; assay: The Effective dose was measured by using rat tail flick assay after the compound administered intraperitoneally at a dose of 9 umol/kg; IA means inactive at the given dose; format: functional, organism-based
[5] = test system: Rattus norvegicus; assay: Effective dose was measured by using rat tail flick assay after subcutaneous administration; format: functional; settings: sc
Summary of the method: (§2)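 Agonist activity in the rat heat-stimulus tail-flick test. Drug was given subcutaneously and rats were tested 20 min after dosing. Salts were dissolved in distilled H₂O; free bases were dissolved with dropwise 1 N HCl and then diluted. ED₅₀ or inactivity/lethality recorded at the dose indicated.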

[6] = test system: Mus musculus; assay: The Effective dose was measured by using mouse writhing assay after the compound administered subcutaneously at a dose of 25 umol/kg; IA means inactive at the given dose; format: functional, organism-based; summary of the method: as §1
[7] = test system: Rattus norvegicus; assay: The Effective dose was measured by using rat tail flick assay after the compound administered intraperitoneally at a dose of 25 umol/kg; IA means inactive at the given dose; format: functional, organism-based
[8] = test system: Mus musculus; assay: The Effective dose was measured by using mouse writhing assay 5 min after the compound administered subcutaneously; format: functional; settings: sc
[9] = test system: Rattus norvegicus; assay: The Effective dose was measured by using rat tail flick assay after the compound administered intraperitoneally at a dose of 50 umol/kg; IA means inactive at the given dose; format: functional, organism-based
[10] = test system: Mus musculus; assay: The Effective dose was measured by using mouse writhing assay after the compound administered subcutaneously at a dose of 75 umol/kg; IA means inactive at the given dose; format: functional, organism-based; summary of the method: as §1
[11] = test system: Rattus norvegicus; assay: The Effective dose was measured by using rat tail flick assay after the compound administered subcutaneously at a dose of 28 umol/kg; IA means inactive at the given dose; format: functional, organism-based; summary of the method: as §2

Row | SMILES | ED50 [2] [µmol/kg] | ED50 [3] [µmol/kg] | further results
1 | COc1ccc2c(c1)[C@]13CCN(CC4CC4)[C@H](C2)[C@@H]1[C@@H](C)CC(=O)C3 | 0.71 | 4.27 | Ratio [1]: 0.17
2 | COc1ccc2c(c1)C13CCN(CC4CC4)C(C2)[C@@H]1CCC(=O)C3.Cl (stereo partly drawn) | 0.66 | 14.9 | Ratio [1]: 0.04
3 | CC[C@H]1CC(=O)CC23CCN(CC4CC4)C(Cc4ccc(OC)cc42)[C@H]13 (stereo partly drawn) | 4.4 | > 50 | 
4 | Oc1ccc2c(c1)[C@@]13CCCC[C@@]1(O)[C@@H](C2)N(CC1CCC1)CC3 [BUTORPHANOL] | 0.34 | 2 | Ratio [1]: 0.17
5 | CCC1CCCC23CCN(CC4CCC4)C(Cc4ccc(O)cc42)[C@H]13 (stereo partly drawn) | > 25 |  | ED50 [4]: inactive
6 | CC[C@H]1CC(=O)CC23CCN(C)C(Cc4ccc(OC)cc42)[C@H]13 (stereo partly drawn) | 3.23 |  | ED50 [5]: 10.6 µmol/kg
7 | COc1ccc2c(c1)C13CCN(C)C(C2)[C@@H]1[C@@H](C)CC(=O)C3 (stereo partly drawn) | 1.34 |  | ED50 [5]: 3.57 µmol/kg
8 | CC[C@@H]1CC(=O)CC23CCN(C)C(Cc4ccc(O)cc42)[C@@H]13 (stereo partly drawn) | 2.11 |  | ED50 [5]: 2.31 µmol/kg
9 | CCC[C@H]1CC(=O)CC23CCN(C)C(Cc4ccc(OC)cc42)[C@H]13 (stereo partly drawn) | 15.4 |  | ED50 [5]: > 28 µmol/kg
10 | C=CCN1CC[C@]23c4c5ccc(O)c4O[C@H]2[C@@H](O)C=C[C@H]3[C@H]1C5 [NALORPHINE] |  |  | Ratio [1]: 1.42
11 | CC[C@@H]1CC(=O)CC23CCN(CC4CC4)C(Cc4ccc(OC)cc42)[C@@H]13 (stereo partly drawn) |  | 1.64 | ED50 [6]: inactive
12 | C[C@@H]1CC(=O)CC23CCN(C)C(Cc4ccc(O)cc42)[C@@H]13 (stereo partly drawn) | 1.18 |  | ED50 [5]: 0.93 µmol/kg
13 | O=C1CC[C@H]2C3Cc4ccc(O)cc4C2(CCN3CC2CCC2)C1 (stereo partly drawn) | 0.047 |  | ED50 [7]: inactive
14 | CCC[C@@H]1CC(=O)CC23CCN(CC4CCC4)C(Cc4ccc(O)cc42)[C@@H]13 (stereo partly drawn) | > 24 | 4.5 | 
15 | COc1ccc2c(c1)C13CCN(CC4CCC4)C(C2)[C@@H]1CCC(=O)C3 (stereo partly drawn) | 0.58 |  | ED50 [7]: inactive
16 | COc1ccc2c(c1)C13CCN(C)C(C2)[C@@H]1CCC(=O)C3 (stereo partly drawn) | 1.72 |  | ED50 [5]: 2.32 µmol/kg
17 | C[C@H]1[C@H]2Cc3ccc(O)cc3[C@]1(C)CCN2CC1CC1 [CYCLAZOCINE] | 0.41 | 0.81 | Ratio [1]: 0.5
18 | CCC[C@H]1CC(=O)CC23CCN(CC4CC4)C(Cc4ccc(O)cc42)[C@H]13 (stereo partly drawn) |  | 24.3 | ED50 [6]: inactive
19 | CC[C@H]1CC(=O)CC23CCN(CC4CCC4)C(Cc4ccc(O)cc42)[C@H]13.Cl (stereo partly drawn) |  | 0.82 | ED50 [8]: 0.54 µmol/kg; Ratio [1]: 0.65
20 | CN1CCC23CC(=O)CC[C@@H]2C1Cc1ccc(O)cc13 (stereo partly drawn) | 0.75 |  | ED50 [5]: 1.33 µmol/kg
21 | CC[C@H]1CC(=O)CC23CCN(CC4CCC4)C(Cc4ccc(OC)cc42)[C@H]13 (stereo partly drawn) | 14.2 |  | ED50 [9]: inactive
22 | C=CCN1CCC23CC(=O)CC(C)[C@H]2C1Cc1ccc(O)cc13 (stereo partly drawn) | > 25 | 0.65 | 
23 | CC[C@@H]1CC(=O)CC23CCN(CC4CCC4)C(Cc4ccc(OC)cc42)[C@@H]13 (stereo partly drawn) |  | > 25 | ED50 [10]: inactive
24 | C[C@@H]1CC(=O)CC23CCN(CC4CCC4)C(Cc4ccc(O)cc42)[C@@H]13 (stereo partly drawn) | 5.98 | 12.8 | 
25 | O=C1CC[C@H]2C3Cc4ccc(O)cc4C2(CCN3CC2CC2)C1 (stereo partly drawn) | 3.28 | 7.4 | Ratio [1]: 0.44
26 | CCC[C@@H]1CC(=O)CC23CCN(C)C(Cc4ccc(OC)cc42)[C@@H]13 (stereo partly drawn) | 55 |  | ED50 [11]: inactive
27 | C[C@@H]1CC(=O)CC23CCN(CC4CC4)C(Cc4ccc(O)cc42)[C@@H]13 (stereo partly drawn) |  | 0.89 | ED50 [6]: inactive
28 | CC[C@H]1CC(=O)CC23CCN(C)C(Cc4ccc(O)cc42)[C@H]13 (stereo partly drawn) | 2.29 |  | ED50 [5]: 33 µmol/kg
29 | CC[C@@H]1CC(=O)CC23CCN(CC4CC4)C(Cc4ccc(O)cc42)[C@@H]13 (stereo partly drawn) |  | 0.88 | ED50 [6]: inactive
